The target of the assay is T1, Fatty-acid amide hydrolase 1 (Homo sapiens, UniProt O00519).
T1 sequence (O00519 whole entry): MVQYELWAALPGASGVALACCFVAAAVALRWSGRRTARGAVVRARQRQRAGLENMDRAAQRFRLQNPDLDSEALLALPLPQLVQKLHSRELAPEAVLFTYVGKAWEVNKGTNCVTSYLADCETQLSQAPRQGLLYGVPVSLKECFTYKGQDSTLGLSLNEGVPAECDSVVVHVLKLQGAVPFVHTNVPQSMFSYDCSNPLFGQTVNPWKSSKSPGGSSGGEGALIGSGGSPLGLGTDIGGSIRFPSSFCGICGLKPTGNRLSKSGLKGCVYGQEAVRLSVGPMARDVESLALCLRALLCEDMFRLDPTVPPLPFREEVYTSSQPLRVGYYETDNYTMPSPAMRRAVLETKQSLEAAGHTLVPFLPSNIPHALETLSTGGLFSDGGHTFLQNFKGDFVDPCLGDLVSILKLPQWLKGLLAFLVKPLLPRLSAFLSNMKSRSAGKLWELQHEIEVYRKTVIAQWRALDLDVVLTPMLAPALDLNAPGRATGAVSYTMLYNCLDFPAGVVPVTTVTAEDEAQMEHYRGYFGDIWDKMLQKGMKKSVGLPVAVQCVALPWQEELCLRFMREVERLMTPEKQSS
Description: Inhibition of human recombinant FAAH using [3H]anandamide by competitive hydrolysis assay. Put shortly:
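Compounds were added in DMSO, with DMSO alone as control, plus [3H]-AEA at 2 μM final, 37 °C for 10 min. The reaction was stopped on ice with cold chloroform/methanol (1:1), and the aqueous phase was counted by LSC with the buffer-only blank subtracted. IC50 is the mean of three independent experiments.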

In general, IC50 refers to the concentration needed to halve the response being measured. Regarding `CC(=O)O[C@@H]1[C@@H]([C@@H](C)OC(=O)CCc2ccccc2)C(=O)N1C(=O)CCc1ccccc1` [1-(3-Phenylpropanoyl)-(3R,4R)-3-[1(R)-(3-phenylpropanoyloxy)-ethyl]-4-(acetoxy)-azetidin-2-one], the IC50 worked out at 2190 nM.

Values taken from BindingDB's records for doi:10.1021/jm9008532 (Universite Catholique De Louvain, 2009).
